Activity calls are given as the source filed them. No cut-off for these calls is given here.

In assay [1] the target is T1, Polyunsaturated fatty acid lipoxygenase ALOX15 (Homo sapiens, UniProt P16050).
T1 sequence (P16050 whole entry): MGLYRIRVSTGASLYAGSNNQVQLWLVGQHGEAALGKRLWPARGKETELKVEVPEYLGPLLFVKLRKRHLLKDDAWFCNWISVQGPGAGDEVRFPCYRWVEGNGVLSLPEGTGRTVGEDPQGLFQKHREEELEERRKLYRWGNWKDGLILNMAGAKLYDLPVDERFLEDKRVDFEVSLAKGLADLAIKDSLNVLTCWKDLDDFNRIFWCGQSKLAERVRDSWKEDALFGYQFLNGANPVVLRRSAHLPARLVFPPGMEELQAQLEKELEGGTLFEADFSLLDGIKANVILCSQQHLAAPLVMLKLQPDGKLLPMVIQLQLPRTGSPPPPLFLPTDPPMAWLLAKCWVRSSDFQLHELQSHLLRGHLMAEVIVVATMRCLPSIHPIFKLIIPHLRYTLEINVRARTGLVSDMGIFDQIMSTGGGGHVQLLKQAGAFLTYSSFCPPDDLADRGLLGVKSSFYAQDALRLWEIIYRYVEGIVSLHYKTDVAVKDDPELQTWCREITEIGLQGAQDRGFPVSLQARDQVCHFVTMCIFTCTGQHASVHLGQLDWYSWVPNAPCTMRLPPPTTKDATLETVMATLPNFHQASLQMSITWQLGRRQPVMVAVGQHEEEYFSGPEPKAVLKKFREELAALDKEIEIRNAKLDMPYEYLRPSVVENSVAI
In words: Competitive inhibition of human 15-LOX-1 assessed as reduction in conversion of linoleic acid to 13(S)-HpODE incubated for 10 mins followed by linoleic acid addition by Lineweaver-Burk plot analysis.

Assay [2] concerns the target T2, Polyunsaturated fatty acid lipoxygenase ALOX15 (Homo sapiens) (UniProt P16050).
T2 sequence (whole entry): T1 sequence (P16050 whole entry)
Kind of assay: Competitive inhibition of human 15-LOX-1 assessed as apparent Vmax at 15 uM by Lineweaver-Burk plot analysis (reference value: 1.6 +/- 0.2 10^-4abs/s). In short, it runs like this: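 Purified enzyme activity was read as UV absorbance at 234 nm of the product formed from linoleic acid substrate, in 96-well format. Substrate-dependence runs were done with and without inhibitor. Apparent Km and Vmax were derived from Lineweaver-Burk plots.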

The target of assay [3] is T3, Polyunsaturated fatty acid lipoxygenase ALOX15 (Mus musculus) (UniProt P39654).
T3 sequence (whole entry): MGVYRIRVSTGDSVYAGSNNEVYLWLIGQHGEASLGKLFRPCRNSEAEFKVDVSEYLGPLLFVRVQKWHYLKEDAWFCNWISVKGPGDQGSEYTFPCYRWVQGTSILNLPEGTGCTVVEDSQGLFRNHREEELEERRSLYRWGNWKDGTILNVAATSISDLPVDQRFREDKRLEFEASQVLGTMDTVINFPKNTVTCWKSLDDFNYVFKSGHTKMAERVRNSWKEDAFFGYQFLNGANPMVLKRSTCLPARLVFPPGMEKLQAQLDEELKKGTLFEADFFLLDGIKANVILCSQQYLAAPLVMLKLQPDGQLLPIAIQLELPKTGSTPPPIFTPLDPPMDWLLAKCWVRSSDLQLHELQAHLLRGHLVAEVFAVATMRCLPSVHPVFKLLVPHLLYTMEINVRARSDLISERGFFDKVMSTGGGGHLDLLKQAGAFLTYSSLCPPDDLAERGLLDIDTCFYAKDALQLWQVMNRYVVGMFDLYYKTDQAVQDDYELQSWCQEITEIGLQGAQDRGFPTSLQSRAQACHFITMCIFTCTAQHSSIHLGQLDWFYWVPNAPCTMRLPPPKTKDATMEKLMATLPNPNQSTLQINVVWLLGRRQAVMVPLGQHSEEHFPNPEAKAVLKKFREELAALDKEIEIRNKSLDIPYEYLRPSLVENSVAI
In words: Inhibition of 15-LOX-1 in C57bl/6 mouse precision-cut lung slices assessed as reduction in LPS-stimulated IL-6 mRNA expression level at 50 uM incubated for 20 hrs followed by LPS stimulation for 4 hrs in presence of linoleic acid by RT-qPCR analysis. In short, it runs like this:
(§1)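 Lung slices, 250 μm, were cut from agarose-filled lungs of male C57bl/6 mice aged 8-10 weeks and cultured at 37 °C in 5% CO2 in supplemented DMEM, 3 slices per well. Inhibitor was given for 20 h with 10 μM linoleic acid. For the last 4 h, 10 ng/ml LPS plus 10 ng/ml IFNγ were added. Read-out was RT-qPCR (10 ng cDNA, GAPDH assay included), in duplicate or triplicate wells, as fold change versus LPS/linoleic acid control, with 4-6 independent experiments.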

For assay [4], the target named is T3, Polyunsaturated fatty acid lipoxygenase ALOX15 (Mus musculus). In words: Inhibition of 15-LOX-1 in C57bl/6 mouse precision-cut lung slices assessed as reduction in LPS-stimulated IL-1beta mRNA expression level at 50 uM incubated for 20 hrs followed by LPS stimulation for 4 hrs in presence of linoleic acid by RT-qPCR analysis. The gist of the method: as §1
Assay [5] shares this target. In words: Inhibition of 15-LOX-1 in C57bl/6 mouse precision-cut lung slices assessed as reduction in LPS-stimulated TNFalpha mRNA expression level at 50 uM incubated for 20 hrs followed by LPS stimulation for 4 hrs in presence of linoleic acid by RT-qPCR analysis. In short, it runs like this:
as §1
Background: Quantitative PCR measures a nucleic acid by following its amplification.

For assay [6] the target is unchanged. In words: Inhibition of 15-LOX-1 in mouse HT22 cells assessed as inhibition of glutamate-induced lipid peroxidation at 10 uM incubated for 6 to 7 hrs by BODIPY 581/591 C11 staining based FACS analysis. In kind it is cell-based. Particulars: HT-22. In short, it runs like this:
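HT-22 cells were seeded at 5x10^4 per well and incubated overnight. They were then exposed to 4 mM glutamate in DMEM/10% FCS, with or without 10 µM test inhibitor or 1 µM PD146176, for 6-7 h or 14-16 h. Cells were stained with BODIPY 581/591 C11 at 2 µM final for 1 h at 37 °C. The red-to-green fluorescence shift was read by flow cytometry (488 nm excitation). At least 3 experiments were run, each in triplicate.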
Background: In flow cytometry, cells or beads pass a laser one at a time.

Assay [7] has the same target. In words: Inhibition of 15-LOX-1 in mouse HT22 cells assessed as protection against glutamate-induced cell death by measuring increase in cell viability at 10 uM incubated up to 8 hrs following glutamate challenge by MTT assay. In kind it is cell-based. Particulars: HT-22. The gist of the method: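 HT-22 cells were seeded at 8x10^3 per well and incubated overnight. They were challenged with 4 mM glutamate in DMEM/10% FCS. Inhibitor was given either with glutamate (1-20 µM; PD146176 at 1 µM) or added at 5 or 10 µM 2, 4, 6 or 8 h after glutamate. After 14-16 h, MTT was added at 0.5 mg/mL for 1 h at 37 °C. Formazan was dissolved in DMSO and read at 570 nm minus 630 nm background, expressed relative to control. Three experiments were run with 6-8 replicates each.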
(In general: Tetrazolium assays rely on reduction of a dye to a coloured formazan, in cell work by metabolically active cells.)

For assay [8] the target is unchanged. Kind of assay: Inhibition of 15-LOX-1 in mouse HT22 cells assessed as protection against glutamate-induced cell impedance at 10 uM incubated up to 8 hrs following glutamate challenge measured up to 20 hrs by real time cell viability assay. In kind it is cell-based. Particulars: HT-22. The gist of the method: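 HT-22 cells were seeded at 8x10^3 per well, incubated overnight, then given 4 mM glutamate. Inhibitor was either co-applied (1-20 µM; PD146176 at 1 µM) or added at 10 µM 2, 4, 6 or 8 h after glutamate. Impedance was recorded in real time for 16-20 h, with cell index normalized just before glutamate addition.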

What is called Ki is a dissociation constant, usually derived from enzyme kinetics or from competition with a known ligand. Broadly, the inhibition is the relative decrease from the control value, in per cent. `CCCCNC(=O)c1cc(-c2ccccc2)sc1N`: the Ki in assay [1] is 3.3 µM. Further, the Vmax(app) in assay [2] came to 1.6 ×10⁻⁴ abs/s. In addition, the inhibition in assay [3], in assay [4] and in assay [5] was 50% each time. Further, the inhibition entry in assay [6], in assay [7] and in assay [8] was “Active” in each case.

(Values after ChEMBL document CHEMBL3871264, “Design of a novel thiophene inhibitor of 15-lipoxygenase-1 with both anti-inflammatory and neuroprotective properties” (Eur J Med Chem, 2016).)
